From ChEMBL document CHEMBL3593226, “Discovery of small molecules with vasodilating characteristics and adjustable hydrolytic behavior” (Bioorg Med Chem, 2015) come the findings set out here.

A word on the pEC50: it is −log10 of the EC50, conventionally taken in molar units. Read a high pEC50 as a low EC50. As a reminder, the half-life is how long it takes for the measured level to halve. A low value points to fast loss.

Molecules are shown by their SMILES. pEC50: −log10 of the molar value. Activity calls are given as the source filed them.

The subject of data set [1] is Aorta. Briefly: Vasodilating activity in potassium chloride-mediated precontracted guinea pig aorta compound treated every 45 mins by chart recorder analysis. The class given is functional, tissue-based. The conditions noted are these: Cavia porcellus, 0.75 h. The essentials:
(§1)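 Guinea pig aortic or pulmonary artery rings held at 19.6 mN resting tension and precontracted with 90 mM KCl. Compound added cumulatively every 45 min after a control period, with relaxation recorded on a chart recorder. Solvent-only effect subtracted. Mean ± SEM of 3–5 experiments; paired Student's t-test.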

Data set [2] is described as follows: Vasodilating activity in potassium chloride-mediated precontracted guinea pig pulmonary artery compound treated every 45 mins by chart recorder analysis. It is filed as functional, tissue-based, Cavia porcellus. Summed up: as §1
In data set [3] the test system is Ileum. Briefly: Spasmolytic activity in potassium chloride-mediated precontracted guinea pig terminal ileum compound treated every 45 mins by chart recorder analysis. The class given is functional, tissue-based. The following applies: Cavia porcellus, 0.75 h. Summed up: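 Guinea pig terminal ileum held at 4.9 mN resting tension and precontracted with 60 mM KCl. Compound added cumulatively every 45 min after a control period, with relaxation recorded on a chart recorder. Solvent-only effect subtracted. Stocks in distilled water or DMSO. Mean ± SEM of 3–5 experiments.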

A short description of data set [4]: Inotropic activity in electrically-stimulated guinea pig papillary muscle compound treated every 45 mins by chart recorder analysis. The conditions noted are these: Cavia porcellus, 0.75 h. It is filed as functional, tissue-based. Summed up: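 Guinea pig papillary muscles driven electrically at 1 Hz, 3 ms pulses, amplitude 10% above threshold; resting tension 3.92 mN. After a 30 min control period, compound added cumulatively until steady state. Contraction force recorded on a chart recorder; solvent-only effect subtracted. Mean ± SEM of 4–5 experiments; paired t-test.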

The subject of data set [5] is Right cardiac atrium. Kind of data set: Chronotropic activity in electrically-stimulated guinea pig right atrium compound treated every 45 mins by chart recorder analysis. The following applies: Cavia porcellus, 0.75 h. It is filed as functional, tissue-based. Summed up:
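Isolated guinea pig right atria, resting tension 10.37 mN. After a 30 min control period, compound added cumulatively to the bath until steady state. Rate change recorded on a chart recorder; solvent-only effect subtracted. Stocks in distilled water or DMSO. Mean ± SEM of 4–5 experiments; paired Student's t-test.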

The nature of data set [6]: Stability of the compound in D2O assessed as degradation product ratio at 20 mg/ml at 20 degC after 24 hrs by 1H-NMR spectroscopic analysis. It is filed as ADME. Summed up:
(§2)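 Compound dissolved in D2O and kept at 20 °C. 1H NMR spectra taken at 1, 3, 5, 7 and 24 h, in triplicate. Compound-to-degradation-product ratio (%) used to follow hydrolysis. Half-life obtained from an equation fitted to the time-course data. Mean ± SEM of three independent experiments.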

Data set [7] is described as follows: Stability of the compound in D2O assessed as compound remaining at 20 mg/ml at 20 degC after 24 hrs by 1H-NMR spectroscopic analysis. The following applies: read-out: Stability. It is filed as physicochemical. Summed up: as §2
A short description of data set [8]: Half life of the compound in D2O at 20 mg/ml at 20 degC by 1H-NMR spectroscopic analysis. It is filed as physicochemical. Summed up:
as §2

Data set [9] relates to Aorta. Briefly: Vasodilating activity in potassium chloride-mediated precontracted guinea pig aorta at EC50 compound incubated in sealed tube filled with distilled water at room temperature for 24 hrs prior to testing by chart recorder analysis. It is filed as functional, tissue-based. The following applies: Cavia porcellus. Summed up: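 Compound dissolved in distilled water and kept sealed at room temperature for 24 h. The solution was then added at a single concentration to guinea pig aortic rings precontracted with 90 mM KCl. Change in contraction force recorded on a chart recorder for 5 min. Mean ± SEM of three experiments.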

A short description of data set [10]: Stability of the compound in D2O at 20 mg/ml at 20 degC measured over 24 hrs by 1H-NMR spectroscopic analysis. It is filed as physicochemical. Summed up: as §2
The subject of data set [11] is Aorta. Kind of data set: Vasodilating activity in potassium chloride-mediated precontracted guinea pig aorta at EC50 compound treated every 45 mins by chart recorder analysis in presence of 30 uM KATP channel inhibitor glibenclamide. It is filed as functional, Cavia porcellus.
The subject of data set [12] is Aorta. Briefly: Vasodilating activity in potassium chloride-mediated precontracted guinea pig aorta at EC50 compound treated every 45 mins by chart recorder analysis in presence of 100 uM KATP channel inhibitor glibenclamide. The class given is functional, Cavia porcellus.
Data set [13] has as its system Aorta. Briefly: Vasodilating activity in potassium chloride-mediated precontracted guinea pig aorta at EC50 compound treated every 45 mins by chart recorder analysis in presence of 100 uM eNOS inhibitor nitro-L-arginine. The following applies: Cavia porcellus. It is filed as functional, tissue-based.

On to `CCCOC(=S)N1CCN(C)CC1`, for which the negative-log EC50 (pEC50) in data set [1], in [2], in data set [3], in data set [4] and in data set [5] was less than 4.00 in each case.
For the compound `CCOC(=O)CCSC(=S)n1ccnc1`, the negative logarithm of the EC50 (pEC50) is 4.80 in data set [1]; 4.70 in data set [2]; 4.49 in data set [3]; less than 4.00 in data set [4]; less than 4.00 in data set [5].
Take `CC(C)OC(=S)n1ccnc1`: the pEC50 in data set [1] is 4.34; in data set [2], less than 4.00; in [3], 4.68; in [4] it was less than 4.00; in data set [5], less than 4.00.
Take `S=C(SCc1ccccc1)n1ccnc1`: the pEC50 in data set [1] was 4.70; in data set [2] it was 4.20; in [3], 4.40; in data set [4], 4.52; in data set [5], less than 4.00.
On to `S=C(OC1CCCC1)n1ccnc1`, for which the pEC50 in data set [1] is 4.44; in data set [2], less than 4.00; in [3] it was 4.80; in data set [4], less than 4.00; in data set [5] it was less than 4.00.
Regarding `CCOC(=S)n1ccnc1.Cl`, the pEC50 in data set [1] is 4.28; in data set [2] it was 4.72; in data set [3], 5.32; in [4] it was less than 4.00; in data set [5] it was less than 4.00. In addition, in data set [6], the Ratio was determined as 0.35. For the same compound, the remaining at 24 h, 20 mg/ml in [7] was 26%. In data set [8], this compound showed a half-life at 20 mg/ml of 6.5 h. For the same compound, the outcome in data set [9] was inactive.
Regarding `CC(=O)OCCSC(=S)n1ccnc1`, the pEC50 in data set [1] is 5.24; in data set [2], 4.62; in data set [3], less than 4.00; in data set [4] it was 4.11; in data set [5], less than 4.00.
On to `CCCOC(=S)n1ccnc1`, for which the pEC50 in [1] is 4.52; in data set [2], 4.00; in data set [3] it was 4.68; in data set [4], less than 4.00; in data set [5], less than 4.00.
For the compound `CCOC(=S)OCCN(C)C`, the pEC50 in data set [1], in [2], in [3], in data set [4] and in data set [5] was less than 4.00 in each case.
`CSC(=S)n1ccnc1.Cl`: the negative-log EC50 (pEC50) in data set [1] is 5.11; in [2] it was 5.16; in data set [3], 5.24; in data set [4], 4.11; in data set [5], less than 4.00. Further, the Stability entry in data set [10] was “Stable”. The Activity in [11] and in data set [12] was 50% throughout.
Regarding `Cc1nccn1C(=S)SCc1ccccc1`, the pEC50 in data set [1] is 5.47; in data set [2], 4.89; in [3], 4.80; in data set [4], less than 4.00; in [5], 4.80.
Take `O=C(OC1CCCCC1)n1ccnc1`: the pEC50 in [1], in data set [2], in [3], in [4] and in [5] was less than 4.00 throughout.
As to `CSC(=S)n1c(C)nc2ccccc21`, the negative-log EC50 (pEC50) in data set [1] is 4.64; in [2], 4.60; in data set [3], 4.59; in data set [4], 4.25; in data set [5], less than 4.00.
As for `Cl.S=C(OC1CCCCC1)n1ccnc1`, the pEC50 was 4.85 in [1]; 4.62 in data set [2]; less than 4.00 in [3]; less than 4.00 in data set [4]; less than 4.00 in data set [5]. Also, in data set [6], the Ratio was 0.09. Further, the remaining at 24 h, 20 mg/ml in [7] was found to be 8%. In [8], this compound had a half-life at 20 mg/ml of 12.3 h. The result in [11] (Cavia porcellus), in [9], in data set [12] (Cavia porcellus) and in data set [13] was inactive.
As for `CCOC(=S)OCCCN(C)C`, the pEC50 in data set [1], in data set [2], in [3], in data set [4] and in data set [5] was less than 4.00 each time.
As to `CCCCCCOC(=S)OCCCN(C)C`, the pEC50 is less than 4.00 in data set [1]; less than 4.00 in data set [2]; 4.80 in data set [3]; 5.23 in data set [4]; 4.46 in data set [5].
As to `C[N+](C)(C)CCOC(=S)OCC[N+](C)(C)C`, the pEC50 in data set [1], in data set [2], in data set [3], in data set [4] and in data set [5] was less than 4.00 throughout.
For the compound `COc1cc(CSC(=S)n2ccnc2)cc(OC)c1OC`, the pEC50 in [1] is 5.52; in [2], 5.10; in data set [3], 4.82; in [4], 4.57; in data set [5] it was less than 4.00.
For `CC(C)OC(=O)n1ccnc1` the same measures were less than 4.00, less than 4.00, less than 4.00, less than 4.00 and less than 4.00.
For `COc1ccc(CSC(=S)n2ccnc2)cc1` the same measures were 4.89, 4.62, less than 4.00, less than 4.00 and less than 4.00.
For `CCCOC(=S)OCCN(C)C` the same measures were less than 4.00, less than 4.00, less than 4.00, 4.24 and less than 4.00.
As for `CSC(=S)n1ccnc1C`, the pEC50 is 5.20 in [1]; 4.96 in data set [2]; 5.02 in [3]; less than 4.00 in data set [4]; less than 4.00 in data set [5].
With `S=C(N1CCCCC1)n1ccnc1`, the pEC50 in data set [1], in [2], in data set [3], in data set [4] and in data set [5] was less than 4.00 throughout.
Turning to `CCCOC(=S)OCCCN(C)C`, the pEC50 in data set [1] is less than 4.00; in data set [2] it was less than 4.00; in [3], less than 4.00; in data set [4] it was 4.43; in data set [5], less than 4.00.
For the compound `CC(C)CN(CC(C)C)C(=S)n1ccnc1`, the pEC50 was 4.85 in [1]; 4.59 in [2]; 4.77 in data set [3]; 5.19 in data set [4]; 4.32 in data set [5].
Turning to `CCCCOC(=S)OCCCN(C)C`, the negative-log EC50 (pEC50) in data set [1] was less than 4.00; in data set [2], less than 4.00; in [3], 4.77; in data set [4], 5.37; in data set [5], less than 4.00.
For `CCOC(=S)N1CCN(C)CC1`, the negative logarithm of the EC50 (pEC50) in data set [1], in data set [2], in [3], in data set [4] and in [5] was less than 4.00 in each case.
Consider `CCCCOC(=S)n1ccnc1`, for which the negative logarithm of the EC50 (pEC50) in data set [1] is 4.89; in data set [2], 4.64; in [3], 4.68; in [4], less than 4.00; in [5], less than 4.00.
Turning to `CN(C)CCOC(=S)OCCN(C)C`, the negative logarithm of the EC50 (pEC50) in [1], in data set [2], in data set [3], in data set [4] and in data set [5] was less than 4.00 in each case.
